Data reported in ChEMBL document CHEMBL4732262, “Identification of two novel thiophene analogues as inducers of autophagy mediated cell death in breast cancer cells” (Bioorg Med Chem, 2021).
Active and inactive are the calls of the source. The rule behind the calls is not given here.

How the values were obtained:
[1] = system: MCF7; test: Induction of autophagy in human MCF7 cells assessed as increase in LC3-2 to LC3-1 protein ratio at 2.5 uM after 24 hrs by Western blot analysis; type: functional, cell-based
Outline: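 MCF7 cells (~5 × 10^6) left untreated (DMSO control) or exposed to 2.5 µM compound for 24 h. Lysed in RIPA buffer, probed overnight at 4 °C, then given infrared-tagged secondary antibodies for 1 h at 37 °C and imaged by infrared scanning. LC3-II/I ratio and p62 taken by densitometry with GAPDH as loading control. Two independent experiments.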

[2] = system: MCF7; test: Induction of apoptosis in human MCF7 cells assessed as morphological changes at 2.5 uM after up to 24 hrs by phase contrast microscopic method; type: functional, cell-based; settings: time hrs <=24
Outline: (§1)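 ~5 × 10^4 cells in 6-well plates, either DMSO control or 2.5 µM. Morphology imaged at 0, 6, 12 and 24 h.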

[3] = system: MCF7; test: Induction of autophagy in human MCF7 cells assessed as increase in ATF4 protein expression at 2.5 uM after 24 hrs by Western blot analysis; type: functional, cell-based
Outline: (§2)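 MCF7 or MDA-MB-231 cells given 2.5 µM or DMSO for 24 h, then lysed in RIPA buffer. Immunoblots probed overnight at 4 °C, followed by infrared-labelled secondary antibody for 1 h at 37 °C. Bands imaged and quantified densitometrically, with GAPDH as loading control. Representative of two independent experiments.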

[4] = system: MCF7; test: Induction of autophagy in human MCF7 cells assessed as increase in Bcl2L11 mRNA expression at 2.5 uM after 24 hrs by RT-PCR analysis; type: functional, cell-based
Outline: (§3)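 MCF7 cells given 2.5 µM or DMSO for 24 h. Total RNA extracted with TRIzol and reverse-transcribed, then SYBR Green qPCR across 34 autophagy-regulatory genes (95 °C 10 min; 40 cycles of 95 °C 15 s and 60 °C 1 min). Relative expression by 2^-ΔΔCt against housekeeping genes and DMSO control, shown as log2. Two independent experiments.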

[5] = system: MCF7; test: Cytotoxicity against human MCF7 cells assessed as reduction in cell viability at 25 to 100 uM after 24 hrs in presence of chloroquine by MTT assay; type: functional, cell-based; settings: dose 25-100 µM
Outline: (§4)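 ~0.5 × 10^5 cells per well in six-well plates given 2.5 µM test agent together with chloroquine at 25, 50 or 100 µM, 24 h at 37 °C in humidified CO2. Viability read by MTT. Duplicate assays from two independent experiments, shown with SD.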

[6] = system: MCF7; test: Induction of apoptotic in human MCF7 cells assessed as increase in Bim protein expression at 2.5 uM after 24 hrs by Western blot analysis; type: functional, cell-based; outline: as §2
[7] = system: MCF7; test: Induction of apoptosis in human MCF7 cells assessed as change in Bak1 protein expression at 2.5 uM after 24 hrs by Western blot analysis; type: functional, cell-based; outline: as §2
[8] = system: MCF7; test: Cytotoxicity against human MCF7 cells assessed as reduction in cell viability after 24 hrs by MTT assay; type: functional, cell-based; settings: MCF7, 24 h
Outline: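 Cells seeded ~5 × 10^3 per well in 96-well plates, exposed to 0–40 µM for 24 h. MTT added at 0.5 mg/ml for 3 h, formazan dissolved in DMSO, absorbance read at 540 nm. IC50 taken from plotted curves. Duplicate wells, two independent repeats. MCF7 grown in DMEM, MDA-MB-231 in RPMI, both with 10% FBS at 37 °C and 5% CO2.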

[9] = system: MCF7; test: Induction of apoptosis in human MCF7 cells at 2.5 uM after 24 hrs by annexin V-FITC/Propidium iodide staining based flow cytometric analysis relative to tanshinone-1; type: functional
[10] = system: MCF7; test: Induction of autophagy in human MCF7 cells assessed as increase in PPP1R15A mRNA expression at 2.5 uM after 24 hrs by PCR microarray analysis; type: functional, cell-based
Outline: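 MCF7 cells (~10 × 10^6) were treated with 2.5 µM compound or DMSO for 24 h. Total RNA was converted to cDNA and run on an Unfolded Protein Response RT2 Profiler PCR array. Log2 fold change was computed by 2^-ΔΔCt against control cells, normalized to the mean of ACTB, B2M, GAPDH, HPRT1 and RPLPO.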

[11] = system: MCF7; test: Induction of autophagy in human MCF7 cells assessed as LC3-2 to LC3-1 protein ratio at 2.5 uM after 24 hrs in presence of chloroquine by Western blot analysis (reference value: 0.52 to 0.65)
[12] = system: MDA-MB-231; test: Cytotoxicity against human MDA-MB-231 cells assessed as reduction in cell viability at 25 to 100 uM after 24 hrs in presence of chloroquine by MTT assay; type: functional, cell-based; settings: dose 25-100 µM; outline: as §4
[13] = system: MDA-MB-231; test: Induction of apoptosis in human MDA-MB-231 cells assessed as morphological changes at 2.5 uM after up to 24 hrs by phase contrast microscopic method; type: functional, cell-based; settings: time hrs <=24; outline: as §1
[14] = system: MCF7; test: Induction of autophagy in human MCF7 cells assessed as increase in GABARAP mRNA expression at 2.5 uM after 24 hrs by RT-PCR analysis; type: functional, cell-based; outline: as §3
[15] = system: MCF7; test: Induction of apoptosis in human MCF7 cells assessed as increase in cleaved-PARP protein expression after 24 hrs by Western blot analysis; type: functional, cell-based; settings: dose 1.25-5 µM
[16] = system: MCF7; test: Induction of apoptosis in human MCF7 cells assessed as change in Bcl-xL protein expression at 2.5 uM after 24 hrs by Western blot analysis; type: functional, cell-based; outline: as §2
[17] = system: MCF7 (Homo sapiens); test: Induction of apoptosis in human MCF7 cells assessed as increase in cell death at 2.5 uM after 24 hrs by EtBr/AO staining based fluorescence microscopic method
[18] = system: MDA-MB-231; test: Induction of apoptosis in human MDA-MB-231 cells assessed as reduction in size of cells at 2.5 uM by phase contrast microscopic method; type: functional, cell-based; settings: time 6-24 hrs, TDE = time-dependent effect; outline: as §1
[19] = system: MDA-MB-231; test: Induction of apoptosis in human MDA-MB-231 cells at 2.5 uM after 24 hrs by annexin V-FITC/Propidium iodide staining based flow cytometric analysis relative to tanshinone-1; type: functional
[20] = system: MDA-MB-231; test: Induction of apoptosis in human MDA-MB-231 cells assessed as reduction in number of cells at 2.5 uM by phase contrast microscopic method; type: functional, cell-based; settings: time 6-24 hrs, TDE = time-dependent effect; outline: as §1
[21] = system: MCF7; test: Induction of apoptosis in human MCF7 cells assessed as increase in cell death at 2.5 uM after 24 hrs by EtBr/AO staining based fluorescence microscopic method; type: functional
Outline: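 ~5 × 10^4 MCF7 cells on coverslips given 2.5 µM for 24 h, then PBS-washed and stained with 1:1 ethidium bromide/acridine orange (0.4 mg/ml each). Viewed by fluorescence microscopy, excitation 480 nm with a 515–530 nm barrier filter. Apoptotic, necrotic and viable cells scored from 200 cells per sample.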

[22] = system: MCF7; test: Induction of autophagy in human MCF7 cells assessed as LC3-2 to LC3-1 protein ratio at 2.5 uM after 24 hrs by Western blot analysis (reference value: 0.22 to 0.8); type: functional
[23] = system: MCF7; test: Induction of autophagy in human MCF7 cells assessed as increase in p62 degradation level after 24 hrs by Western blot analysis; type: functional, cell-based; settings: dose 1.25-5 µM
Outline: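 Dose series in MCF7 cells (~5 × 10^6): 0, 1.25, 2.5 and 5 µM compound for 24 h, DMSO control. Lysates immunoblotted for p62 and LC3, GAPDH loading control, with infrared densitometry. At least two independent experiments.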

SMILES	Activity [1]	Activity [2]	Activity [3]	Activity [4]	Activity [5]	Activity [6]	Activity [7]	IC50 [8] [nM]	fold change (FC) [9]	Activity [10]	Ratio [11]	Activity [12]	Activity [13]	Activity [14]	Activity [15]	Activity [16]	Activity [17]	Activity [18]	fold change (FC) [19]	Activity [20]	other results
O=C1C(=O)c2ccsc2-c2ccccc21	Active	Active	Active	Active	inactive	Active	inactive	1940	>=2	Active	0.92	inactive	Active	Active	Dose-dependent effect	inactive	Active	Tde	>=2	Tde	Activity [21]: Active; Ratio [22]: 16.3; Activity [23]: Dose-dependent effect
O=C1C(=O)c2sccc2-c2ccccc21	Active	Active	Active	Active	inactive	Active	inactive	1860	>=2	Active	1.1	inactive	Active	Active	Dose-dependent effect	inactive	Active	Tde	>=2	Tde	Activity [21]: Active; Ratio [22]: 7.14; Activity [23]: Dose-dependent effect
